In ChEMBL document CHEMBL5576109, “Hydantoin derivative dimers as broad-spectrum antimicrobial agents against ESKAPE pathogens with enhanced killing rate and stability” (RSC Med Chem, 2024):
Converted amounts (≈) assume the structure as drawn.

Experiments:
[1] = system: Staphylococcus aureus; assay: Antibacterial activity against methicillin-resistant Staphylococcus aureus ATCC 43300 assessed as reduction bacterial growth after 16 hrs by TECAN SPARK microplate reader analysis; assay type: functional
Summary of the method: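 Broth microdilution in TSB: single colony grown overnight at 37 °C, diluted 100-fold and grown to mid-log phase. 2-fold serial compound dilutions mixed 1:1 with bacteria at 1 × 10^6 CFU/mL, incubated 16 h at 37 °C, absorbance read at 600 nm. MIC taken as lowest concentration giving complete growth inhibition.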

[2] = system: Staphylococcus aureus; assay: Antibacterial activity against Staphylococcus aureus ATCC 29213 assessed as reduction bacterial growth after 16 hrs by TECAN SPARK microplate reader analysis; assay type: functional
Summary of the method: (§1)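 Single colony grown overnight in 4 mL TSB at 37 °C, diluted 100-fold and grown to mid-log phase. Compounds 2-fold serially diluted in TSB and mixed 1:1 with bacteria in TSB (1 × 10^6 CFU/mL). Incubated 16 h at 37 °C, then A600 read. MIC taken as the lowest concentration giving complete growth inhibition.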

[3] = system: Acinetobacter baumannii; assay: Antibacterial activity against Acinetobacter baumannii ATCC 19606 assessed as reduction bacterial growth after 16 hrs by TECAN SPARK microplate reader analysis; assay type: functional; summary of the method: as §1
[4] = Hemolytic activity in mouse red blood cells assessed as hemolysis incubated for 1 hr by TECAN SPARK microplate reader analysis; assay type: toxicity, cell-based, Erythrocyte; details: red blood cells (erythrocytes)
Summary of the method: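 Mouse RBCs washed three times in 1× PBS by centrifugation (3500 rpm, 10 min) and made up as a 5% v/v suspension. Incubated with 2-fold serially diluted compound in PBS for 1 h at 37 °C, then centrifuged. Supernatant diluted in PBS and A540 read. % hemolysis calculated relative to 1% Triton X-100 (100%) and PBS (0%).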

[5] = system: Pseudomonas aeruginosa; assay: Antibacterial activity against Pseudomonas aeruginosa CMCC 10104 assessed as reduction bacterial growth after 16 hrs by TECAN SPARK microplate reader analysis; assay type: functional; summary of the method: as §1
[6] = system: Escherichia coli; assay: Antibacterial activity against Escherichia coli ATCC 25922 assessed as reduction bacterial growth after 16 hrs by TECAN SPARK microplate reader analysis; assay type: functional; summary of the method: as §1
[7] = system: Klebsiella pneumoniae; assay: Antibacterial activity against Klebsiella pneumoniae ATCC 10031 assessed as reduction bacterial growth after 16 hrs by TECAN SPARK microplate reader analysis; assay type: functional; summary of the method: as §1
[8] = system: Bacillus subtilis; assay: Antibacterial activity against Bacillus subtilis ATCC 6633 assessed as reduction bacterial growth after 16 hrs by TECAN SPARK microplate reader analysis; assay type: functional; summary of the method: as §1
[9] = system: Enterococcus faecalis; assay: Antibacterial activity against Enterococcus faecalis ATCC 29212 assessed as reduction bacterial growth after 16 hrs by TECAN SPARK microplate reader analysis; assay type: functional; summary of the method: as §1
[10] = system: Escherichia coli; assay: Drug resistance, ratio of MIC for Escherichia coli ATCC 25922 after 25 passages to MIC for Escherichia coli ATCC 25922 after initial exposure; assay type: functional
Summary of the method: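 Serial passage resistance selection: after each broth MIC determination, bacteria from the 1/2 MIC well were withdrawn and diluted to 1 × 10^6 CFU/mL for the next MIC measurement. Repeated for 25 passages; MIC after passage 25 compared with the initial MIC.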

Compound	MIC [1]	MIC [2]	MIC [3]	HC50 at 1 h [4]	MIC [5]	MIC [6]	MIC [7]	MIC [8]	MIC [9]	Ratio [10]
COc1cccc(OC)c1C(=O)N[C@@H]1C(=O)N2[C@@H]1SC(C)(C)[C@@H]2C(=O)O [METHICILLIN]	250 µg/mL (≈ 657 µM)	–	–	–	–	–	–	–	–	–
CCCCCCN1C(=O)[C@H](CCCCNC(=N)N)N(Cc2ccc3cc(CN4C(=O)N(CCCCCC)C(=O)[C@@H]4CCCCNC(=N)N)ccc3c2)C1=O	15.6 µg/mL (≈ 20.9 µM)	3.91 µg/mL (≈ 5.23 µM)	31.2 µg/mL (≈ 41.8 µM)	117 µg/mL	15.6 µg/mL (≈ 20.9 µM)	15.6 µg/mL (≈ 20.9 µM)	7.81 µg/mL (≈ 10.5 µM)	3.91 µg/mL (≈ 5.23 µM)	3.91 µg/mL (≈ 5.23 µM)	–
CCCCCCN1C(=O)[C@H](CCCCN)N(Cc2ccc(C#Cc3ccc(CN4C(=O)N(CCCCCC)C(=O)[C@@H]4CCCCN)cc3)cc2)C1=O	62.5 µg/mL (≈ 87.7 µM)	1.95 µg/mL (≈ 2.73 µM)	7.81 µg/mL (≈ 11 µM)	18 µg/mL	15.6 µg/mL (≈ 21.9 µM)	7.81 µg/mL (≈ 11 µM)	7.81 µg/mL (≈ 11 µM)	3.91 µg/mL (≈ 5.48 µM)	7.81 µg/mL (≈ 11 µM)	–
CCCCCCCCN1C(=O)[C@H](CCCCN)N(Cc2ccc(-c3ccc(CN4C(=O)N(CCCCCCCC)C(=O)[C@@H]4CCCCN)cc3)cc2)C1=O	250 µg/mL (≈ 336 µM)	31.2 µg/mL (≈ 41.9 µM)	62.5 µg/mL (≈ 83.9 µM)	–	250 µg/mL (≈ 336 µM)	250 µg/mL (≈ 336 µM)	62.5 µg/mL (≈ 83.9 µM)	15.6 µg/mL (≈ 21 µM)	31.2 µg/mL (≈ 41.9 µM)	–
CCCCCCN1C(=O)[C@H](CCCCN)N(Cc2ccc(CN3C(=O)N(CCCCCC)C(=O)[C@@H]3CCCCN)c3ccccc23)C1=O	125 µg/mL (≈ 189 µM)	15.6 µg/mL (≈ 23.6 µM)	125 µg/mL (≈ 189 µM)	–	62.5 µg/mL (≈ 94.3 µM)	125 µg/mL (≈ 189 µM)	31.2 µg/mL (≈ 47.1 µM)	15.6 µg/mL (≈ 23.6 µM)	62.5 µg/mL (≈ 94.3 µM)	–
CCCCCCN1C(=O)[C@H](CCCCN)N(Cc2ccc(-c3ccc(-c4ccc(CN5C(=O)N(CCCCCC)C(=O)[C@@H]5CCCCN)cc4)cc3)cc2)C1=O	250 µg/mL (≈ 327 µM)	7.81 µg/mL (≈ 10.2 µM)	125 µg/mL (≈ 163 µM)	–	250 µg/mL (≈ 327 µM)	62.5 µg/mL (≈ 81.7 µM)	62.5 µg/mL (≈ 81.7 µM)	3.91 µg/mL (≈ 5.11 µM)	15.6 µg/mL (≈ 20.4 µM)	–
CO[C@H]1/C=C/O[C@@]2(C)Oc3c(C)c(O)c4c(O)c(c(/C=N/N5CCN(C)CC5)c(O)c4c3C2=O)NC(=O)/C(C)=C\C=C\[C@H](C)[C@H](O)[C@@H](C)[C@@H](O)[C@@H](C)[C@H](OC(C)=O)[C@@H]1C [RIFAMPIN]	–	0.12 µg/mL (≈ 0.146 µM)	–	–	–	7.81 µg/mL (≈ 9.49 µM)	–	–	–	–
CCCCCCN1C(=O)[C@H](CCCCN)N(Cc2ccc(CN3C(=O)N(CCCCCC)C(=O)[C@@H]3CCCCN)cc2)C1=O	250 µg/mL (≈ 408 µM)	31.2 µg/mL (≈ 51 µM)	250 µg/mL (≈ 408 µM)	–	62.5 µg/mL (≈ 102 µM)	250 µg/mL (≈ 408 µM)	62.5 µg/mL (≈ 102 µM)	3.91 µg/mL (≈ 6.38 µM)	125 µg/mL (≈ 204 µM)	–
CC1(C)S[C@@H]2[C@H](NC(=O)[C@H](N)c3ccccc3)C(=O)N2[C@H]1C(=O)O [AMPICILLIN]	–	0.98 µg/mL (≈ 2.8 µM)	–	–	–	250 µg/mL (≈ 715 µM)	–	–	–	–
CCCCCCN1C(=O)[C@H](CCCCN)N(Cc2cccc(-c3cccc(CN4C(=O)N(CCCCCC)C(=O)[C@@H]4CCCCN)c3)c2)C1=O	7.81 µg/mL (≈ 11.3 µM)	3.91 µg/mL (≈ 5.68 µM)	7.81 µg/mL (≈ 11.3 µM)	38 µg/mL	15.6 µg/mL (≈ 22.7 µM)	3.91 µg/mL (≈ 5.68 µM)	7.81 µg/mL (≈ 11.3 µM)	7.81 µg/mL (≈ 11.3 µM)	15.6 µg/mL (≈ 22.7 µM)	–
GENTAMICIN	–	–	–	–	–	–	–	–	–	32
CN(C)[C@@H]1C(O)=C(C(N)=O)C(=O)[C@@]2(O)C(O)=C3C(=O)c4c(O)cccc4[C@@](C)(O)[C@H]3C[C@@H]12 [TETRACYCLINE]	–	0.98 µg/mL (≈ 2.21 µM)	–	–	–	7.81 µg/mL (≈ 17.6 µM)	–	–	–	–
CC1(C)S[C@@H]2[C@H](NC(=O)Cc3ccccc3)C(=O)N2[C@H]1C(=O)O [PENICILLIN G]	–	0.98 µg/mL (≈ 2.93 µM)	–	–	–	250 µg/mL (≈ 748 µM)	–	–	–	–
CCCCCCN1C(=O)[C@H](CCCCN)N(Cc2ccc(CCc3ccc(CN4C(=O)N(CCCCCC)C(=O)[C@@H]4CCCCN)cc3)cc2)C1=O	15.6 µg/mL (≈ 21.8 µM)	1.95 µg/mL (≈ 2.72 µM)	3.91 µg/mL (≈ 5.45 µM)	20.9 µg/mL	125 µg/mL (≈ 174 µM)	3.91 µg/mL (≈ 5.45 µM)	3.91 µg/mL (≈ 5.45 µM)	7.81 µg/mL (≈ 10.9 µM)	7.81 µg/mL (≈ 10.9 µM)	–
